Results published in ChEMBL document CHEMBL1128440 (J Med Chem, 1995).

Columns and labels:
Rattus norvegicus [1] = species: Rattus norvegicus; assay: Tissue biodistribution into estrogen-primed immature female rat uterus at 1 hr blocked time interval; type: ADME, organism-based; settings: in vivo
Outline: (§1)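 Immature female Sprague-Dawley rats (25 days old, ≈50 g, five per time point) primed with estradiol, 5 μg sc daily for 2 days in 50% ethanol/sunflower seed oil, used 24 h after the last injection. The 18F-labeled ligand was given iv by tail vein in 10% ethanol/saline. Decapitated at 1 or 3 h; blood and organs weighed and gamma-counted. Reported as %ID/g ± SD, n = 5.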

Rattus norvegicus [2] = species: Rattus norvegicus; assay: Tissue biodistribution into estrogen-primed immature female rat uterus/blood at 1 hr time interval; type: ADME, organism-based; settings: in vivo; outline: as §1
Rattus norvegicus [3] = species: Rattus norvegicus; assay: Tissue biodistribution into estrogen-primed immature female rat muscle at 1 hr low time interval; type: ADME, organism-based; settings: in vivo; outline: as §1
Rattus norvegicus [4] = species: Rattus norvegicus; assay: Tissue biodistribution into estrogen-primed immature female rat muscle at 1 hr time interval; type: ADME, organism-based; settings: in vivo; outline: as §1
Rattus norvegicus [5] = species: Rattus norvegicus; assay: Tissue biodistribution into estrogen-primed immature female rat lung at 1 hr blocked time interval; type: ADME, organism-based; settings: in vivo; outline: as §1
Rattus norvegicus [6] = species: Rattus norvegicus; assay: Tissue biodistribution into estrogen-primed immature female rat lung at 1 hr low time interval; type: ADME, organism-based; settings: in vivo; outline: as §1
Rattus norvegicus [7] = species: Rattus norvegicus; assay: Tissue biodistribution into estrogen-primed immature female rat ovaries at 1 hr time interval; type: ADME, organism-based, Female gonad; settings: in vivo; outline: as §1
Rattus norvegicus [8] = species: Rattus norvegicus; assay: Tissue biodistribution into estrogen-primed immature female rat uterus/muscle at 3 hr time interval; type: ADME, organism-based; settings: in vivo
[9] = Partition coefficient (logP); type: physicochemical; settings: octanol/water; read-out: logP
Outline: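 log P(o/w) (octanol/water) estimated by a reversed-phase HPLC method.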

Rattus norvegicus [10] = species: Rattus norvegicus; assay: Tissue biodistribution into estrogen-primed immature female rat fat at 3 hr time interval; type: ADME, organism-based, Adipose tissue; settings: in vivo; outline: as §1
Rattus norvegicus [11] = species: Rattus norvegicus; assay: Tissue biodistribution into estrogen-primed immature female rat brain at 1 hr time interval; type: ADME, organism-based; settings: in vivo; outline: as §1
Rattus norvegicus [12] = species: Rattus norvegicus; assay: Tissue biodistribution into estrogen-primed immature female rat brain at 1 hr low time interval; type: ADME, organism-based; settings: in vivo; outline: as §1
Rattus norvegicus [13] = species: Rattus norvegicus; assay: Tissue biodistribution into estrogen-primed immature female rat fat at 1 hr blocked time interval; type: ADME, organism-based, Adipose tissue; settings: in vivo; outline: as §1
Rattus norvegicus [14] = species: Rattus norvegicus; assay: Tissue biodistribution into estrogen-primed immature female rat bone at 1 hr time interval; type: ADME, organism-based, Bone element; settings: in vivo; outline: as §1
Rattus norvegicus [15] = species: Rattus norvegicus; assay: Tissue biodistribution into estrogen-primed immature female rat uterus/blood at 3 hr time interval; type: ADME, organism-based; settings: in vivo; outline: as §1
Rattus norvegicus [16] = species: Rattus norvegicus; assay: Tissue biodistribution into estrogen-primed immature female rat uterus at 1 hr time interval; type: ADME, organism-based; settings: in vivo; outline: as §1
Rattus norvegicus [17] = species: Rattus norvegicus; assay: Tissue biodistribution into estrogen-primed immature female rat lung at 3 hr time interval; type: ADME, organism-based; settings: in vivo; outline: as §1
Rattus norvegicus [18] = species: Rattus norvegicus; assay: Tissue biodistribution into estrogen-primed immature female rat uterus at 3 hr time interval; type: ADME, organism-based; settings: in vivo; outline: as §1
Rattus norvegicus [19] = species: Rattus norvegicus; assay: Tissue biodistribution into estrogen-primed immature female rat uterus/muscle at 1 hr blocked time interval; type: ADME, organism-based; settings: in vivo; outline: as §1
Rattus norvegicus [20] = species: Rattus norvegicus; assay: Tissue biodistribution into estrogen-primed immature female rat ovaries at 1 hr blocked time interval; type: ADME, organism-based; settings: in vivo; outline: as §1
Rattus norvegicus [21] = species: Rattus norvegicus; assay: Tissue biodistribution into estrogen-primed immature female rat uterus/muscle at 1 hr time interval; type: ADME, organism-based; settings: in vivo
Rattus norvegicus [22] = species: Rattus norvegicus; assay: Tissue biodistribution into estrogen-primed immature female rat muscle at 3 hr time interval; type: ADME, organism-based; settings: in vivo; outline: as §1
Rattus norvegicus [23] = species: Rattus norvegicus; assay: Tissue biodistribution into estrogen-primed immature female rat kidney at 1 hr low time interval; type: ADME, organism-based; settings: in vivo; outline: as §1
Rattus norvegicus [24] = species: Rattus norvegicus; assay: Tissue biodistribution into estrogen-primed immature female rat lung at 1 hr time interval; type: ADME, organism-based; settings: in vivo; outline: as §1
Rattus norvegicus [25] = species: Rattus norvegicus; assay: Tissue biodistribution into estrogen-primed immature female rat bone at 3 hr time interval; type: ADME, organism-based, Bone element; settings: in vivo; outline: as §1
Rattus norvegicus [26] = species: Rattus norvegicus; assay: Tissue biodistribution into estrogen-primed immature female rat uterus at 1 hr low time interval; type: ADME, organism-based; settings: in vivo; outline: as §1

Injected dose/g (Rattus norvegicus [1]): 1.43% | Uterus to blood concentration ratio (Rattus norvegicus [2]): 20.09% | Injected dose/g (Rattus norvegicus [3]): 0.25% | Injected dose/g (Rattus norvegicus [4]): 0.64% | Injected dose/g (Rattus norvegicus [5]): 1.16% | Injected dose/g (Rattus norvegicus [6]): 1.23% | Injected dose/g (Rattus norvegicus [7]): 3.04% | ratio (Rattus norvegicus [8]): 53.1 | logP [9]: 4.13 | Injected dose/g (Rattus norvegicus [10]): 4.16% | Injected dose/g (Rattus norvegicus [11]): 0.58% | Injected dose/g (Rattus norvegicus [12]): 0.34% | Injected dose/g (Rattus norvegicus [13]): 3.48% | Injected dose/g (Rattus norvegicus [14]): 1.15% | uterus/blood ratio (Rattus norvegicus [15]): 71.1 | Injected dose/g (Rattus norvegicus [16]): 6.51% | Injected dose/g (Rattus norvegicus [17]): 0.27% | Injected dose/g (Rattus norvegicus [18]): 8.65% | uterus/muscle ratio (Rattus norvegicus [19]): 2.68 | Injected dose/g (Rattus norvegicus [20]): 1.52% | Uterus to muscle uptake ratio (Rattus norvegicus [21]): 12.07% | Injected dose/g (Rattus norvegicus [22]): 0.2% | Injected dose/g (Rattus norvegicus [23]): 0.97% | Injected dose/g (Rattus norvegicus [24]): 1.92% | Injected dose/g (Rattus norvegicus [25]): 1.51% | Injected dose/g (Rattus norvegicus [26]): 3.46%
SMILES: CC1(c2ccco2)O[C@@H]2CC3C4CCC5=CC(=O)CC[C@@H]5C4CC[C@]3(C)[C@]2(C(=O)CF)O1 (stereo partly specified)
